Test [1] relates to human T-lymphocyte cells (Molt4/C8). Briefly: Cytostatic assay, inhibition of tumor cell proliferation. Format: cell-based. To be noted: Molt4/C8, read-out: IC50 (50% inhibitory concentration, tumor cell proliferation).
The target of test [2] is T1, human recombinant thymidine phosphorylase (Homo sapiens, UniProt P19971).
T1 sequence (P19971 11-482): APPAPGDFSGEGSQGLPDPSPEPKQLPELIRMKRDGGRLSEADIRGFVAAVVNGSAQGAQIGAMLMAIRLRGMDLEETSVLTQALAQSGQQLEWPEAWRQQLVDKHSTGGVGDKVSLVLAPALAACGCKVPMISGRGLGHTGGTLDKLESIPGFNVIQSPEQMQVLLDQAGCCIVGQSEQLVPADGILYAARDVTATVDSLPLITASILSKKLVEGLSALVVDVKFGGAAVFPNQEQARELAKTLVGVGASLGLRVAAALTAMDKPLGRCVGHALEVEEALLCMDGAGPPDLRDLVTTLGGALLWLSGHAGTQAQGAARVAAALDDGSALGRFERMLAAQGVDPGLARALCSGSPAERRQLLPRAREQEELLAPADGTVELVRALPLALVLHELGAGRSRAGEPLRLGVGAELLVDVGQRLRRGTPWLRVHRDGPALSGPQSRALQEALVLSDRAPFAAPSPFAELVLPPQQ
Briefly: Thymidine phosphorylase assay, conversion to the free base. Format: biochemical. Conditions: purified recombinant enzyme, 100 μM substrate, 20, 40 and 60 min; data not shown. The essentials: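 Aliquots taken at 20, 40 and 60 min and heat-inactivated at 95 °C for 3 min. Free base quantified by RP-8 HPLC with phosphate/heptane sulfonate (pH 3.2) to acetonitrile gradient; UV detection at 267 nm.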

For test [3], the target named is uridine phosphorylase type 1 (Homo sapiens, UniProt Q16831). Briefly: Uridine phosphorylase assay, conversion to the free base. Format: biochemical. Conditions: purified recombinant enzyme, 100 μM substrate, 20, 40 and 60 min; data not shown. In a few lines:
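Samples taken at 20, 40 and 60 min and heated at 95 °C for 3 min. Nucleoside and free base separated on RP-8 HPLC with phosphate/heptane sulfonate (pH 3.2) to acetonitrile gradient; UV detection at 267 nm.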

SMILES strings stand for the structures.

uridine phosphorylase type 1, sequence (Q16831 whole entry): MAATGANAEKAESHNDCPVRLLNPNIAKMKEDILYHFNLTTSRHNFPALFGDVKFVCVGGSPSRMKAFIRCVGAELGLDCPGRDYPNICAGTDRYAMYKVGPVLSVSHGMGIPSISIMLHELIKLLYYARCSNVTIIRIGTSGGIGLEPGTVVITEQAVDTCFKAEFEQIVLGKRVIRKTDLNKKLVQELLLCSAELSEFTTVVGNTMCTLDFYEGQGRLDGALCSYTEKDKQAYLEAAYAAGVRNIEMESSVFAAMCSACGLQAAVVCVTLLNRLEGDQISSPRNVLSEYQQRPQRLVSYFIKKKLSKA

In the case of `Nc1ccn([C@@H]2O[C@H](CO)[C@@H](O)[C@H](F)[C@H]2O)c(=O)n1` [3f, 1-(3-Deoxy-3-fluoro-β-D-glucopyranosyl)cytosine], the IC50 in test [1] was 163 ± 21 µM.

On to `Nc1ncnc2c1ncn2[C@@H]1O[C@H](CO)[C@@H](O)[C@H](F)[C@H]1O` [3g, 9-(3-Deoxy-3-fluoro-β-D-glucopyranosyl)adenine], for which the IC50 in test [1] turned out to be 183 ± 24 µM.

Take `Cc1cn([C@H]2C[C@H](O)[C@@H](CO)O2)c(=O)[nH]c1=O` [thymidine]: the “hydrolysis to the free pyrimidine base by thymidine phosphorylase (TPase)” value in test [2] was “readily converted”.

`O=c1ccn([C@@H]2O[C@H](CO)[C@@H](O)[C@H]2O)c(=O)[nH]1` [uridine]: in test [3], the “hydrolysis to the free pyrimidine base by uridine phosphorylase type I (UPase)” value is listed as “readily converted”.

For the origin of these results see PMC7112006 (Bioorganic Chemistry, 2010).
